Key:
[1] = AUC (0 to 6 hrs) in dog at 2 mg/kg, po; type: ADME, organism-based, Canis lupus familiaris; set-up: time < 6 hr, dose 2 mg/kg, route oral; conditions: plasma
[2] = Inhibition of HCV NS4A-tethered single chain NS3 serine protease assessed as Ac-DTEDVVP(Nva)- O-PAP substrate hydrolysis by spectrophotometric assay; set-up: species or system Hepacivirus hominis
In short: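 Ki* reported for a single P1 diastereomer, within twofold at 95% confidence limit.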

[3] = AUC (0 to 6 hrs) in rat at 10 mg/kg, po; type: ADME, organism-based; set-up: time < 6 hr, dose 10 mg/kg, route oral; conditions: plasma
[4] = tested on: Hepatitis C virus; test: Antiviral activity against Hepatitis C virus genotype 1 by replicon assay; type: functional, organism-based, Hepacivirus hominis
[5] = AUC (0 to 6 hrs) in monkey at 10 mg/kg, po; type: ADME, organism-based, Macaca mulatta; set-up: time < 6 hr, dose 10 mg/kg, route oral; conditions: rhesus monkey, plasma
[6] = Selectivity index, ratio of Ki for HNE to Ki for NS4A-tethered single chain NS3 serine protease
In short: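 Compounds tested against human neutrophil elastase as a counter-protease; selectivity expressed as HNE Ki divided by HCV NS3 protease Ki.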

[7] = AUC (0 to 6 hrs) in dog at 3 mg/kg, po; type: ADME, organism-based, Canis lupus familiaris; set-up: time < 6 hr, dose 3 mg/kg, route oral; conditions: plasma

| AUC(0-t) at 6 h [1] | Ki [2] | AUC(0-t) at 6 h [3] | EC90 [4] | AUC(0-t) at 6 h [5] | Ratio Ki [6] | AUC(0-t) at 6 h [7] | SMILES |
| --- | --- | --- | --- | --- | --- | --- | --- |
| 6.1 µM·h | 6 nM | 0.6 µM·h | 55 nM | 0.1 µM·h | 82 |  | CCC[C@H](NC(=O)[C@@H]1[C@@H]2[C@H](CN1C(=O)[C@@H](NC(=O)NC1(CS(=O)(=O)N(C)C)CCCCC1)C(C)(C)C)C2(C)C)C(=O)C(=O)NC1CC1 |
| 0.5 µM·h | 6 nM | 1.7 µM·h | 100 nM |  |  |  | CCC[C@H](NC(=O)[C@@H]1[C@@H]2[C@H](CN1C(=O)[C@@H](NC(=O)NC1(CS(=O)(=O)N(C(C)C)C3CC3)CCCCC1)C(C)(C)C)C2(C)C)C(=O)C(=O)NC1CC1 |
| 0.3 µM·h | 8 nM | 0.3 µM·h | 45 nM |  | 135 |  | CCC[C@H](NC(=O)[C@@H]1[C@@H]2[C@H](CN1C(=O)[C@@H](NC(=O)NC1(CS(=O)(=O)N3CCOCC3)CCCCC1)C(C)(C)C)C2(C)C)C(=O)C(=O)NC1CC1 |
| 0.2 µM·h | 2.8 nM | 0.1 µM·h | 45 nM |  |  |  | CCC[C@H](NC(=O)[C@@H]1[C@@H]2[C@H](CN1C(=O)[C@@H](NC(=O)NC1(CS(=O)(=O)N(C)C(C)(C)CF)CCCCC1)C(C)(C)C)C2(C)C)C(=O)C(=O)NC1CC1 |
| 0.8 µM·h | 7 nM | 0.8 µM·h | 80 nM |  |  |  | CCC[C@H](NC(=O)[C@@H]1[C@@H]2[C@H](CN1C(=O)[C@@H](NC(=O)NC1(CS(=O)(=O)N3CCC3)CCCCC1)C(C)(C)C)C2(C)C)C(=O)C(=O)NC1CC1 |
|  | 15 nM |  | 300 nM |  | 58 |  | CCC[C@H](NC(=O)[C@@H]1[C@@H]2[C@H](CN1C(=O)[C@@H](NC(=O)NC1(CS(=O)(=O)NC)CCCCC1)C(C)(C)C)C2(C)C)C(=O)C(=O)NC1CC1 |
|  | 14 nM | 0.1 µM·h |  | 0.3 µM·h |  | 3.1 µM·h | CC(C)(C)NC(=O)N[C@H](C(=O)N1C[C@H]2[C@@H]([C@H]1C(=O)NC(CC1CCC1)C(=O)C(N)=O)C2(C)C)C(C)(C)C (stereo partly drawn) [BOCEPREVIR] |
| 0.1 µM·h | 2 nM | 0.6 µM·h | 85 nM |  |  |  | CCC[C@H](NC(=O)C1[C@@H]2[C@H](CN1C(=O)[C@@H](NC(=O)NC1([C@@H](C)S(=O)(=O)N(C)C)CCCCC1)C(C)(C)C)C2(C)C)C(=O)C(=O)NC1CC1 (stereo partly drawn) |
| 4 µM·h | 6 nM | 0.9 µM·h | 75 nM | 5.4 µM·h | 2480 |  | CN(C1CC1)S(=O)(=O)CC1(NC(=O)N[C@H](C(=O)N2CC3C([C@H]2C(=O)N[C@@H](CCC2CC2)C(=O)C(=O)NC2CC2)C3(C)C)C(C)(C)C)CCCCC1 (single isomer, unassigned) |
| 0.2 µM·h | 8 nM | 0.6 µM·h | 55 nM |  | 36 |  | CCC[C@H](NC(=O)[C@@H]1[C@@H]2[C@H](CN1C(=O)[C@@H](NC(=O)NC1(CS(=O)(=O)N(C)C(C)(C)C)CCCCC1)C(C)(C)C)C2(C)C)C(=O)C(=O)NC1CC1 |
| 0.5 µM·h | 9 nM | 1.5 µM·h | 65 nM | 0.1 µM·h | 64 |  | CCC[C@H](NC(=O)[C@@H]1[C@@H]2[C@H](CN1C(=O)[C@@H](NC(=O)NC1(CS(=O)(=O)N(C)CC)CCCCC1)C(C)(C)C)C2(C)C)C(=O)C(=O)NC1CC1 |
|  | 11 nM |  | 105 nM |  | 959 |  | CCCC[C@H](NC(=O)[C@@H]1[C@@H]2[C@H](CN1C(=O)[C@@H](NC(=O)NC1(CS(=O)(=O)N(C)C3CC3)CCCCC1)C(C)(C)C)C2(C)C)C(=O)C(=O)NC1CC1 |
| 0.2 µM·h | 7 nM | 0.3 µM·h | 90 nM |  |  |  | CCC[C@H](NC(=O)[C@@H]1[C@@H]2[C@H](CN1C(=O)[C@@H](NC(=O)NC1(CS(=O)(=O)N(C)C3CCC3)CCCCC1)C(C)(C)C)C2(C)C)C(=O)C(=O)NC1CC1 |
|  | 4 nM | 0.1 µM·h | 20 nM |  | 340 |  | CCC[C@H](NC(=O)[C@@H]1[C@@H]2[C@H](CN1C(=O)[C@@H](NC(=O)NC1([C@@H]3CCN(C)S3(=O)=O)CCCCC1)C(C)(C)C)C2(C)C)C(=O)C(=O)NC1CC1 |
| 6.9 µM·h | 8 nM | 1.8 µM·h | 55 nM | 3.3 µM·h | 82 |  | CCC[C@H](NC(=O)[C@@H]1[C@@H]2[C@H](CN1C(=O)[C@@H](NC(=O)NC1(CS(=O)(=O)N(C)C3CC3)CCCCC1)C(C)(C)C)C2(C)C)C(=O)C(=O)NC1CC1 |
| 7.9 µM·h | 5 nM | 1 µM·h | 65 nM |  | 131 |  | CCC[C@H](NC(=O)[C@@H]1[C@@H]2[C@H](CN1C(=O)[C@@H](NC(=O)NC1(CS(=O)(=O)N(CC)C3CC3)CCCCC1)C(C)(C)C)C2(C)C)C(=O)C(=O)NC1CC1 |
|  | 4 nM | 0.1 µM·h | 20 nM |  | 340 |  | CCC[C@H](NC(=O)[C@@H]1[C@@H]2[C@H](CN1C(=O)[C@@H](NC(=O)NC1(C3CCN(C4CC4)S3(=O)=O)CCCCC1)C(C)(C)C)C2(C)C)C(=O)C(=O)NC1CC1 (single isomer, unassigned) |
| 1.4 µM·h | 15 nM | 2.2 µM·h | 60 nM |  | 113 |  | CN(C1CC1)S(=O)(=O)CC1(NC(=O)N[C@H](C(=O)N2C[C@H]3[C@@H]([C@H]2C(=O)N[C@@H](CC2CC2)C(=O)C(=O)NC2CC2)C3(C)C)C(C)(C)C)CCCCC1 |
|  | 9 nM |  | 135 nM |  |  |  | CCC[C@H](NC(=O)[C@@H]1[C@@H]2[C@H](CN1C(=O)[C@@H](NC(=O)NC1(CS(=O)(=O)N(C)CC3CC3)CCCCC1)C(C)(C)C)C2(C)C)C(=O)C(=O)NC1CC1 |
| 0.1 µM·h | 4 nM |  | 55 nM |  | 20 |  | C#CCCC(NC(=O)[C@@H]1[C@@H]2[C@H](CN1C(=O)[C@@H](NC(=O)N[C@H](C(=O)C1CC1)C1CCCCC1)C(C)(C)C)C2(C)C)C(=O)C(=O)NC1CC1 (stereo partly drawn) |
| 0.2 µM·h | 7 nM | 0.9 µM·h | 70 nM |  | 97 |  | CCC[C@H](NC(=O)[C@@H]1[C@@H]2[C@H](CN1C(=O)[C@@H](NC(=O)NC1(CS(=O)(=O)N(C)C(C)C)CCCCC1)C(C)(C)C)C2(C)C)C(=O)C(=O)NC1CC1 |
|  | 49 nM |  | 20 nM | 0.05 µM·h | 55 |  | CC(C)(C)[C@H](NC(=O)NC1(C(=O)OCc2ccccc2)CCCCC1)C(=O)N1C[C@H]2[C@@H]([C@H]1C(=O)NC(CC1CC1)C(=O)C(N)=O)C2(C)C (stereo partly drawn) |
|  | 22 nM |  |  |  |  |  | CCC[C@H](NC(=O)[C@@H]1[C@@H]2[C@H](CN1C(=O)[C@@H](NC(=O)NC1([C@H](C)S(=O)(=O)N(C)C)CCCCC1)C(C)(C)C)C2(C)C)C(=O)C(=O)NC1CC1 |
